Key:
Aromatase [1] = target: T1, Aromatase (Homo sapiens, UniProt P11511); assay: Inhibition of aromatase after 10 mins preincubation by plate reader relative to control
T1 sequence (P11511 whole entry): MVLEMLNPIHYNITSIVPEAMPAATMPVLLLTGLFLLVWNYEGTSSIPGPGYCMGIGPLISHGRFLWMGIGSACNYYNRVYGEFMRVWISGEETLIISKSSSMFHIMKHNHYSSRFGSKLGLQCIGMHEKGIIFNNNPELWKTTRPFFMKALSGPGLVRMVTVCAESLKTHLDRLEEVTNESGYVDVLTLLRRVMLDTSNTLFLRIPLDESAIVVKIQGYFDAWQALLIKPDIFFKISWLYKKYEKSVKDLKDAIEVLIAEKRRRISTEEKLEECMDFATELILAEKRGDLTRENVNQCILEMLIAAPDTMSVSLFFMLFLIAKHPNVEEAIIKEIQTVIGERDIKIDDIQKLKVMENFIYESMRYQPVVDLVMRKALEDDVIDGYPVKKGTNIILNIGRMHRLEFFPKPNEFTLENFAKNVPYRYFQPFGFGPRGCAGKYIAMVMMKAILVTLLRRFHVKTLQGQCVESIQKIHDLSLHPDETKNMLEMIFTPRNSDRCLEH

[2] = target: T2, Nitric oxide synthase, inducible (Mus musculus) (UniProt P29477); assay: Inhibition of iNOS-mediated nitric oxide production in LPS-stimulated mouse RAW 264.7 cells assessed as cell survival at 50 uM pretreated 15 mins before LPS challenge measured after 20 hrs relative to control; assay type: cell-based
T2 sequence (whole entry): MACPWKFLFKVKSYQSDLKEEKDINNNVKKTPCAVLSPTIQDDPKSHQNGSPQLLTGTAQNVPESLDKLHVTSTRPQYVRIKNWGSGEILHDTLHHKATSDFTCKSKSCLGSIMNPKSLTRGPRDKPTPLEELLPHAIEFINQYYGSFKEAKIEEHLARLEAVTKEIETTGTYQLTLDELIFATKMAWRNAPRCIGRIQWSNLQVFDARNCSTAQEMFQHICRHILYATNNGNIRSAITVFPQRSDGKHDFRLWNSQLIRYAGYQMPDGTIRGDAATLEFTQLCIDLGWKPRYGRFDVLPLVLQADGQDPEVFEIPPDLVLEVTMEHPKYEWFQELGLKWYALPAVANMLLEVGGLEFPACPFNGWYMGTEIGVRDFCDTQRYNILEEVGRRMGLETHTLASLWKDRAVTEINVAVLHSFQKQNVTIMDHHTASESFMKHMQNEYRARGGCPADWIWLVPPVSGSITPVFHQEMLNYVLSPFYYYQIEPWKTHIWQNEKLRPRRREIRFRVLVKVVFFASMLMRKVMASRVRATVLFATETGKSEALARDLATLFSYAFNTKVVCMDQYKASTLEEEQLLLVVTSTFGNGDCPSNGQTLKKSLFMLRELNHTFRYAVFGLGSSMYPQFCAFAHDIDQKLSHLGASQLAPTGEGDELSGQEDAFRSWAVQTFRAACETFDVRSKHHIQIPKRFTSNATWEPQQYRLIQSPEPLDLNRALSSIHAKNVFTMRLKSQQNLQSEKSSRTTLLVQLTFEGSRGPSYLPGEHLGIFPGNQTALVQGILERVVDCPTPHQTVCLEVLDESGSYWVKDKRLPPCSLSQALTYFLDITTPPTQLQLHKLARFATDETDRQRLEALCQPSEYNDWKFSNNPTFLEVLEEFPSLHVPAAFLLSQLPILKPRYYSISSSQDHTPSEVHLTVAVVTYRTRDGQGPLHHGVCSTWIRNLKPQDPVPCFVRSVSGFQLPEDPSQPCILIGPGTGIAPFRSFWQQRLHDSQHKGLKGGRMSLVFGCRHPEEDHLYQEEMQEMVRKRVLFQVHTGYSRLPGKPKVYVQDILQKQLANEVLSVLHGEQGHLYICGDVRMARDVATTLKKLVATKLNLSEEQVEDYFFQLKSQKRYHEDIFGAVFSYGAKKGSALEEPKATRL
Outline: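 RAW 264.7 cells were incubated at 37°C, 5% CO2 for 24 h. They were then exposed to compound for 15 min before LPS (1 μg/mL) was added for 20 h. Cytotoxicity was measured by SRB staining under the same conditions. Survival is expressed as % relative to vehicle-treated controls at 50 μM.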

MCF7 [3] = assay: Antiproliferative activity against human MCF7 cells assessed as survival at 50 uM after 72 hrs by SRB assay relative to control; assay type: functional; settings: MCF7, 72 h, read-out: Survival
Outline: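 MCF7 cells (1 × 10^4 per well) were plated onto compound and kept at 37°C, 5% CO2 for 72 h. Cells were fixed in 10% TCA for 30 min and stained with 0.4% SRB in 1% acetic acid for 30 min. Bound dye was dissolved in 10 mM Tris (pH 10.0) and read at 515 nm. Survival is given as % of DMSO-treated controls, screened at 50 μM.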

[4] = target: NAD(P)H dehydrogenase [quinone] 1 (Mus musculus) (UniProt Q64669); assay: Induction of quinone reductase 1 activity in mouse Hepa-1c1c7 cells at 50 uM by MTT assay relative to untreated control; assay type: cell-based
Outline: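 Hepa 1c1c7 murine hepatoma cells treated with compound at 50 μM. QR1 measured by NADPH-dependent, menadiol-mediated reduction of MTT to formazan. Protein measured by crystal violet staining of identical plates. Specific activity is nmol formazan per mg protein per min. Induction ratio is treated versus DMSO-treated control.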

HEK293 [5] = assay: Inhibition of TNF-alpha-induced NFkappaB activation in human HEK293 cells at 50 uM after 6 hrs by luciferase assay relative to control; assay type: cell-based
Outline: (§1)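 Cells incubated 6 h with TNFα plus test compound, then luciferase activity measured. Results expressed as percent of TNFα-treated control. Screening concentration 50 μM.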

HEK293 [6] = assay: Inhibition of TNF-alpha-induced NFkappaB activation in human HEK293 cells assessed as cell survival at 50 uM after 6 hrs by luciferase assay relative to control; assay type: cell-based
Aromatase [7] = target: T1, Aromatase; assay: Inhibition of aromatase at 50 uM after 10 mins preincubation by plate reader relative to control
Outline: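 CYP19 enzyme. Compound pre-incubated 10 min with an NADPH-regenerating system (NADP+, glucose 6-phosphate, G6PDH, MgCl2, albumin) in 50 mM potassium phosphate pH 7.4. Enzyme and 0.4 μM dibenzylfluorescein substrate then added, 30 min at 37 °C. Quenched with 2 N NaOH and incubated a further 2 h at 37 °C. Fluorescence read at ex 485/em 530 nm. Compound tested at 50 μM.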

[8] = target: T2, Nitric oxide synthase, inducible (Mus musculus); assay: Inhibition of iNOS-mediated nitric oxide production in LPS-stimulated mouse RAW 264.7 cells at 50 uM pretreated 15 mins before LPS challenge measured after 20 hrs relative to control; assay type: cell-based
Outline: (§2)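 RAW 264.7 cells cultured 24 h at 37°C, then given serially diluted compounds for 15 min before LPS (1 μg/mL) for 20 h. Nitrite in the medium measured with Griess reagent at 540 nm against a sodium nitrite standard curve. Cytotoxicity checked by SRB under the same conditions.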

[9] = target: NAD(P)H dehydrogenase [quinone] 1 (Mus musculus) (UniProt Q64669); assay: Induction of quinone reductase 1 activity in mouse Hepa-1c1c7 cells assessed as cell survival at 50 uM by MTT assay relative to control; assay type: cell-based
MCF7 [10] = assay: Antiproliferative activity against human MCF7 cells after 72 hrs by SRB assay; assay type: functional, cell-based; settings: MCF7, 72 h
Outline: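 MCF7 cells, 1 × 10^4 per well, plated directly onto compounds and incubated 72 h at 37°C, 5% CO2. Fixed with 10% TCA, stained with 0.4% SRB in 1% acetic acid. Bound dye dissolved in 10 mM Tris pH 10.0, absorbance read at 515 nm. Survival expressed relative to DMSO-treated controls.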

[11] = target: T3, Nitric oxide synthase, inducible (Mus musculus, UniProt P29477); assay: Inhibition of iNOS-mediated nitric oxide production in LPS-stimulated mouse RAW 264.7 cells pretreated 15 mins before LPS challenge measured after 20 hrs relative to control; assay type: cell-based; outline: as §2
T3 sequence (P29477 whole entry): T2 sequence (whole entry)

[12] = Inhibition of TNF-alpha-induced NFkappaB activation in human HEK293 cells after 6 hrs by luciferase assay; assay type: cell-based; settings: HEK293, 6 h; outline: as §1
[13] = target: NAD(P)H dehydrogenase [quinone] 1 (Mus musculus) (UniProt Q64669); assay: Induction of quinone reductase 1 in mouse Hepa 1c1c7 cells assessed as concentration of compound required to double enzyme activity by MTT assay; assay type: cell-based
Outline: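 Dose-response in Hepa 1c1c7 cells, run for substances with induction ratio >2 at 50 μM. QR1 activity measured as menadiol-mediated, NADPH-dependent MTT reduction to formazan, normalised to crystal violet protein content. CD is the concentration that doubles specific activity relative to DMSO control.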

Chain of NAD(P)H dehydrogenase [quinone] 1 (Mus musculus) (Q64669 whole entry): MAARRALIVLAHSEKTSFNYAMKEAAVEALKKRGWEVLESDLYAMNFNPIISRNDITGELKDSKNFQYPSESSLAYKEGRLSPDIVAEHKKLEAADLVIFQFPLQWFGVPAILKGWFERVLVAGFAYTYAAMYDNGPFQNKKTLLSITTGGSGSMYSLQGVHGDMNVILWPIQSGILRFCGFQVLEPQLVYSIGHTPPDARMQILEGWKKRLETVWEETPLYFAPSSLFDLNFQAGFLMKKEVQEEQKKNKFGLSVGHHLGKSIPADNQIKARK

Compound	IC50 (Aromatase [1]) [µM]	Survival [2] [%]	viability at 50 µM (MCF7 [3]) [%]	Ratio [4]	inhibition (HEK293 [5]) [%]	Survival (HEK293 [6]) [%]	inhibition at 50 µM (Aromatase [7]) [%]	inhibition [8] [%]	Survival [9] [%]	IC50 (MCF7 [10]) [µM]	IC50 [11] [µM]	IC50 [12] [µM]	CD [13] [µM]
COC(=O)[C@H]1Cc2c([nH]c3ccccc23)CN1S(C)(=O)=O	68.1	79.9	90.9	1.6	42.2	158	40.2	12.9	86.3				
O=C(O)[C@@H]1Cc2c([nH]c3ccccc23)CN1Cc1ccc(O)cc1	10.5	90.3	85.2	1.7	55	102	57.9	16	88.3				
C=CCOC(=O)N1Cc2[nH]c3ccccc3c2C[C@H]1C(=O)OC	44.8	94.2	70.4	1.9	33.3	191	54.6	8.5	83.4				
COC(=O)[C@H]1Cc2c([nH]c3ccccc23)CN1C(=O)NCCc1ccccc1		66.1	4.3	1.5	81.7	108	24.6	66.2	51.7	27.7	11	13.3	
COC(=O)[C@@H]1Cc2c([nH]c3ccccc23)CN1S(=O)(=O)c1ccc(C)cc1	63.2	116	19	1.3	6	171	41.7	73.8	61	37	22.6		
CCCCCNC(=O)N1Cc2[nH]c3ccccc3c2C[C@H]1C(=O)OC		94.9	40.3	4.9	35.5	110	-0.04	8.7	7.8	38.4			3.8
COC(=O)[C@@H]1Cc2c([nH]c3ccccc23)CN1C(=O)NC12CC3CC(CC(C3)C1)C2		66.7	37.6	0.9	60.7	139	30.3	64.1	78.1	36.9	13.4	10.2	
COC(=O)[C@@H]1Cc2c([nH]c3ccccc23)CN1C(=O)NC1CCCCC1		79	26.3	1.1	44.7	111	33	53.8	71.5	35.8	41.1		
COC(=O)[C@@H]1Cc2c([nH]c3ccccc23)CN1C(=O)NCCc1ccccc1		68.9	1.3	0.5	87.7	94.6	31.8	48.2	59.6	25.4		16.9	
COC(=O)[C@@H]1Cc2c([nH]c3ccccc23)CN1Cc1ccc(O)cc1	57.4	75.5	94.7	1.3	47.8	96	46.1	62.1	91.7		38.8		
COC(=O)[C@H]1Cc2c([nH]c3ccccc23)CN1S(=O)(=O)c1ccc(Br)cc1		89.7	30.6	2.1	43.7	154	35.5	3.8	83.7	42.1			29.7
COC(=O)[C@@H]1Cc2c([nH]c3ccccc23)CN1C(=O)NC(C)C	47.3	94.3	71	2.9	69	117	54	37.8	61.2			26.5	6.4
COC(=O)[C@@H]1Cc2c([nH]c3ccccc23)CN1CC1CC1	58.6	99.8	85.6	2.2	54.1	152	47.7	23.5	68.6				34
COC(=O)[C@H]1Cc2c([nH]c3ccccc23)CN1C(=O)NC1CCCCC1		83.8	5.3	1	20.9	101	24.4	55	71.8	18.4	41.6		

— ChEMBL document CHEMBL1914395, “Design, synthesis, and biological evaluation of callophycin A and analogues as potential chemopreventive and anticancer agents” (Bioorg Med Chem, 2011)
